AGP1-GFP MLPCN: modulators of AGP1-GFP expression in yeast TOR pathway, primary screen, cell-based, multiplex flow cytometry, S. cerevisiae, MLPCN library; 3 h; GFP as percent of DMSO wells; hit rate 0.02% among 320,000; GFP response vs DMSO, % at 10 µM;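 active = GFP response relative to DMSO above a set limit, near screen average plus 3 SD, cut at about 150% in these data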;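 note: median GFP channel fluorescence of the gated AGP1 strain per well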
MEP2-GFP yeast: modulators of MEP2-GFP levels in yeast, primary screen, S. cerevisiae, multiplex flow cytometry, MLPCN library | S. cerevisiae MEP2-GFP strain, 3 h; 100% = DMSO control level | AID 2016, 2009 | hit rate 0.51% among 330,000 | GFP response vs DMSO, % at 10 µM;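 active = GFP response versus DMSO above a set limit, roughly screen mean plus 3 SD, cut at about 180% in these data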;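 note: median GFP fluorescence of the barcode-gated MEP2-GFP cells per well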
LAP4 TOR yeast: modulators of LAP4-GFP expression in yeast, primary screen, S. cerevisiae, multiplex flow cytometry, MLPCN library; 3 h; median GFP as percent of DMSO wells; GFP response vs DMSO, % at 10 µM; hit rate 0.34% among 320,000;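 active = GFP response vs DMSO above a set limit, about the screen mean plus 3 SD, cut at about 150% in these data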
T cell modulator: modulators of CD8 T cell-vesicle binding, primary screen, mouse 2C CD8+ T cells, flow cytometry. 2C CD8+ T cell-vesicle binding; active compounds read low. response (vesicle binding), % at 7 µM. hit rate 0.068% among 330,000. AID 2052, 2009;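 active = response, share of CD8 T cells binding vesicles, and their 90th percentile fluorescence all below set limits, cut at about 80% in these data, passing the limit was not always enough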;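 note: values below 100% mean blocked vesicle binding to the CD8+ T cells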
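Also added: QL9-peptide-loaded Drosophila micro-vesicles bearing Ld, ICAM-1 and B7-1; Test system: purified 2C TCR transgenic mouse naive CD8+ T cells; Measured by: cytometric PE anti-B7-1 and Alexa647 anti-CD8 signals after 1% paraformaldehyde fixation; Timing: binding step 1.5 h, 37 °C, antibody labelling 20 min, ice.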
RPL19A TOR yeast: RPL19A-GFP expression modulators in yeast, primary screen, cell-based, S. cerevisiae, multiplex flow cytometry, MLPCN. S. cerevisiae RPL19A-GFP strain, 3 h; active compounds read low. percent response vs DMSO, % at 10 µM. hit rate 0.3% among 330,000;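 active = percent response vs DMSO below 50%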;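 note: median channel GFP fluorescence of the barcoded RPL19A-GFP strain; ratio of sample median GFP to plate DMSO average so 100% = DMSO; lower means less RPL19A-GFP as with rapamycin TOR inhibition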
CIT2-GFP yeast: modulators of CIT2-GFP expression in yeast, primary screen, S. cerevisiae, GFP fusion, multiplex flow cytometry, MLPCN library; S. cerevisiae CIT2-GFP strain, 3 h; 100 means same as DMSO wells; hit rate 0.065% among 320,000; GFP response vs DMSO, % at 10 µM;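 active = GFP response relative to DMSO above a set limit, near the screen mean plus 3 SD, cut at about 150% in these data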;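 note: ratio of well median GFP fluorescence to mean of DMSO wells on the plate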
LAP4-GFP pick2: LAP4-GFP expression modulators in yeast, confirmation, cell-based, second cherry pick, flow cytometry. shares compounds with LAP4 TOR yeast. S. cerevisiae LAP4-GFP strain, 3 h. GFP response vs DMSO, % at 10 µM. hit rate 20% among 590;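 active = GFP signal as percent of the solvent control above about 150%, meaning raised reporter expression, limit read from the data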;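 note: ratio of well median GFP fluorescence to plate DMSO mean so 100% = DMSO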
MEP2 cherry2: modulators of MEP2-GFP levels in yeast, confirmation, S. cerevisiae, flow cytometry GFP, second cherry picks. shares compounds with LAP4 TOR yeast. S. cerevisiae MEP2-GFP strain, 3 h. GFP response vs DMSO, % at 10 µM. hit rate 10% among 590;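 active = GFP signal above 150% of the solvent control wells, that is a rise of more than half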;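 note: median channel GFP fluorescence of all gated yeast cells per well; ratio of median GFP to plate DMSO average so 100% = DMSO level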
RPL19A GFP CP2: RPL19A-GFP modulators in TOR pathway yeast, confirmation, cell-based, S. cerevisiae, flow cytometry, second cherry pick; AID 2623, 2010; hit rate 3% among 590; GFP response vs DMSO, % at 10 µM; S. cerevisiae RPL19A-GFP strain, 3 h; active compounds read low; 100% means same as DMSO wells; shares compounds with LAP4 TOR yeast;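 active = under 65% GFP response relative to DMSO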;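 note: median GFP channel fluorescence per well over the all cells gate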
CIT2-GFP pick2: modulators of CIT2-GFP expression in yeast, confirmation, flow cytometry, second cherry pick, single plex; shares compounds with LAP4 TOR yeast; S. cerevisiae CIT2-GFP strain, 3 h; DMSO control wells read 100%; GFP response vs DMSO, % at 10 µM; hit rate 8% among 590; AID 2624, 2010;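 active = GFP response vs DMSO above about 150%, limit read from the data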;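 note: median green fluorescence per well over all gated yeast cells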
AGP1 GFP CP2: AGP1-GFP expression modulators, hit retest, confirmation, cell-based, flow cytometry, S. cerevisiae, cherry pick set 2; S. cerevisiae AGP1-GFP strain, 3 h; AID 2643, 2010; shares compounds with LAP4 TOR yeast; 590 tested, under 10 active; percent response vs DMSO, % at 10 µM;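 active = over 150 percent of DMSO response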;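 note: median GFP channel fluorescence over all cells without mother daughter split; sample median GFP divided by mean DMSO control so 100% equals DMSO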
s288c autofluor: compound autofluorescence in yeast s288c, dose response, artefact control for yeast TOR pathway GFP screen, s288c strain. shares compounds with LAP4 TOR yeast. fluorescence change (kMESF span) at 33 µM. AID 2757, 2010. 610 tested, under 10 active. S. cerevisiae s288c, 520 nm autofluorescence, flow cytometry, 3 h; active compounds read high; zero means same as solvent-only cells;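 active = fluorescence span over the dose series, or activity score, above about 33, limit read from the data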
An asterisk follows results filed as active; i = inactive; nt = not tested or not shown. Compounds with a hit are over-represented: about 0.96% of the library has one in this group of screens.

SMILES	AGP1-GFP MLPCN	MEP2-GFP yeast	LAP4 TOR yeast	T cell modulator	RPL19A TOR yeast	CIT2-GFP yeast	LAP4-GFP pick2	MEP2 cherry2	RPL19A GFP CP2	CIT2-GFP pick2	AGP1 GFP CP2	others
COC(=O)[C@]1(Cc2ccccc2)N[C@H](CN(C)C(=O)c2ccc(F)cc2)[C@@H]2C(=O)N(Cc3ccccc3)C(=O)[C@@H]21	98	90	97	146	94	95	nt	nt	nt	nt	nt
COc1ccc2c(C(F)(F)F)cc(=O)oc2c1C	96	107	94	304	95	98	nt	nt	nt	nt	nt
O=C(Nc1ccc(F)cc1)c1sc(Cl)nc1-c1ccccc1	102	105	98	88	103	97	nt	nt	nt	nt	nt
CCOC(=O)c1c(C)oc2c1C(=O)c1ccccc1C2=O	98	96	115	93	108	98	nt	nt	nt	nt	nt
Cc1cc(C)n(-c2ccc(C(=O)NCC(=O)Nc3cc(Cl)ccc3Cl)cc2)n1	102	99	101	456	101	98	nt	nt	nt	nt	nt
COc1ccc(NC(=O)/C(C#N)=C/c2ncc([N+](=O)[O-])n2C)c(OC)c1	104	134	182*	229	100	117	nt	nt	nt	nt	nt	s288c autofluor=2.3
O=C1NC(=Nc2ccccc2Cl)S/C1=C\c1cccc([N+](=O)[O-])c1O	80	102	80	153	97	102	nt	nt	nt	nt	nt
CCN1CCN(C(=O)C2=CC(c3ccc(OC)cc3)=NS(=O)(=O)N2C)CC1	109	127	167*	701	83	91	101	103	98	102	101
CN1CCSc2ccc(C(=O)NCc3ccccc3F)cc21	91	106	121	334	100	90	nt	nt	nt	nt	nt
COc1cc([N+](=O)[O-])cc(/C=N/NC(=O)Cn2nc(C)cc2C)c1O	104	103	102	246	105	101	nt	nt	nt	nt	nt
CC(=O)Nc1ccc(S(=O)(=O)N2CCC3(CC2)OCCO3)cc1	97	103	97	320	100	101	nt	nt	nt	nt	nt
CC(=O)c1cccc(S(=O)(=O)N2CCC(C(=O)Oc3ccc(-c4nnco4)cc3)CC2)c1	101	100	100	271	98	94	nt	nt	nt	nt	nt
O=C(Nc1cccc(C(F)(F)F)c1)Oc1ccc(Cl)c2cccnc12	70	99	202*	84	95	113	nt	nt	nt	nt	nt	s288c autofluor=0.5
